Assay results taken from paper PMC3746791 (International Journal of Nanomedicine, 2013).

Experiments:
HepG2 cells = type: cell-based, human; details: 2 hours, DOX equivalent 30 μg/mL
Method in brief: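 HepG2 cells in DMEM/10% FBS, 37°C, […], exposed 2 h at 37°C to free or liposomal drug at 30 μg/mL DOX equivalent. Confocal: 7 × 10^4 cells/well on cover glass, 50% confluence, PBS-washed, paraformaldehyde-fixed, Triton-permeabilised, DAPI-stained, ex/em 488/560 nm. Flow: 80% confluence, ex 488/em 575 nm, drug-free cells as reference, n = 3. Competition: 100 mM Gal stock added before liposomes.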

[1] = Pharmacokinetic studies in rats; type: in vivo, Sprague Dawley rats; details: at 4 hours postinjection, DOX equivalent dose 10 mg/kg
Method in brief: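 Sprague Dawley rats, 5 per group, given 10 mg/kg DOX equivalent. Jugular blood drawn 10 min to 8 h, plasma spun off immediately. Salicylic acid internal standard added, then perchloric acid precipitation. Supernatant run on C18 HPLC in NH4H2PO4 (0.01 mol/L)-acetonitrile-acetic acid (76:24:0.4) at 1.0 mL/min, 233 nm, 40°C. Two-compartment pharmacokinetic modelling.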

[2] = In vivo biodistribution study; set-up: species or system Kunming mice; details: mice, intravenous, DOX equivalent 5 mg/kg; heart, spleen, lung, kidney

- Plasma concentration of DOX [1]: 0.18 µg/mL
Structure (SMILES): COc1cccc2c1C(=O)c1c(O)c3c(c(O)c1C2=O)C[C@@](O)(C(=O)CO)C[C@@H]3O[C@H]1C[C@H](N)[C@H](O)[C@H](C)O1 [Free DOX, doxorubicin]
- Cellular uptake of DOX (fluorescence) (HepG2 cells): most intense intracellular fluorescence
- DOX fluorescence in other organs [2]: fluorescence was also observed in the heart, spleen, and kidney
